The target of one assay is Acetylcholinesterase (Electrophorus electricus, UniProt O42275). Kind of assay: (§1) Inhibition of electric eel acetylcholinesterase using acetylthiocholine iodide as substrate preincubated for 10 mins before substrate addition after 15 mins by Ellman's method. On the technique in general: DTNB colorimetry detects thiols as they appear.
The target in the next assay is Cholinesterase (Homo sapiens, UniProt P06276). Kind of assay: Inhibition of human BChE using butyrylthiocholine iodide as substrate preincubated for 10 mins before substrate addition after 15 mins by Ellman's method.
Cholinesterase, sequence (P06276 whole entry): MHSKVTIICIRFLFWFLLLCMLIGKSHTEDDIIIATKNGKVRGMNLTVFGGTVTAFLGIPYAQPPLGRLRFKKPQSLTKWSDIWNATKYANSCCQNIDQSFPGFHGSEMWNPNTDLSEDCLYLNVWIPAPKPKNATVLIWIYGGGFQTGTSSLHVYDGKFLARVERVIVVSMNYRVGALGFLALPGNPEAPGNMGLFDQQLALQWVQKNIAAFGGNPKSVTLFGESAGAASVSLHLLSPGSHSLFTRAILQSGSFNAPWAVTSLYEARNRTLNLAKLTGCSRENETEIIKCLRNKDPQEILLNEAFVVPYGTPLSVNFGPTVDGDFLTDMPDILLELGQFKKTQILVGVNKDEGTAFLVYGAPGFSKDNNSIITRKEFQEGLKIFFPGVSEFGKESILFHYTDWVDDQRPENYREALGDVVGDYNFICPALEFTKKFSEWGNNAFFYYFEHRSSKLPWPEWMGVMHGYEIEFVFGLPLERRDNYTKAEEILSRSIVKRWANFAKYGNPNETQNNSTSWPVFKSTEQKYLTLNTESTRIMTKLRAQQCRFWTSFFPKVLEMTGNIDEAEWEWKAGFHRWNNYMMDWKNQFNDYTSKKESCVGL
Assay [1] has as its target Acetylcholinesterase (Electrophorus electricus) (UniProt O42275). The description is as §1. Further details: concentration or dose not given beside the values.
The test system of assay [2] is NCI-H157. As to the kind of experiment: Antiproliferative activity against human NCI-H157 cells at 1 uM after 48 hrs by SRB assay. In kind it is functional. The method, boiled down: (§2)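 H157 lung carcinoma cells were seeded at 10⁴ cells per well in 96-well plates and grown 24 h at 37 °C in 5% CO₂ to a monolayer. Compounds were added at […]. Cells were fixed, stained with 0.4% w/v sulforhodamine B in 1% acetic acid for 30 min at room temperature, rinsed in acetic acid, and the dye dissolved in 10 mM Tris base for 10 min.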
(Sulforhodamine B stains cellular protein and so reports cell mass.)

Assay [3] deals with NCI-H157. Kind of assay: Antiproliferative activity against human NCI-H157 cells at 100 uM after 48 hrs by SRB assay. Type of assay: functional. The method in brief: as §2

The structures appear in SMILES notation.

27 compounds from ChEMBL document CHEMBL3232752, “Synthesis, cytotoxicity and molecular modelling studies of new phenylcinnamide derivatives as potent inhibitors of cholinesterases” (Eur J Med Chem, 2014) can be followed below.

Acetylcholinesterase, sequence (O42275 whole entry): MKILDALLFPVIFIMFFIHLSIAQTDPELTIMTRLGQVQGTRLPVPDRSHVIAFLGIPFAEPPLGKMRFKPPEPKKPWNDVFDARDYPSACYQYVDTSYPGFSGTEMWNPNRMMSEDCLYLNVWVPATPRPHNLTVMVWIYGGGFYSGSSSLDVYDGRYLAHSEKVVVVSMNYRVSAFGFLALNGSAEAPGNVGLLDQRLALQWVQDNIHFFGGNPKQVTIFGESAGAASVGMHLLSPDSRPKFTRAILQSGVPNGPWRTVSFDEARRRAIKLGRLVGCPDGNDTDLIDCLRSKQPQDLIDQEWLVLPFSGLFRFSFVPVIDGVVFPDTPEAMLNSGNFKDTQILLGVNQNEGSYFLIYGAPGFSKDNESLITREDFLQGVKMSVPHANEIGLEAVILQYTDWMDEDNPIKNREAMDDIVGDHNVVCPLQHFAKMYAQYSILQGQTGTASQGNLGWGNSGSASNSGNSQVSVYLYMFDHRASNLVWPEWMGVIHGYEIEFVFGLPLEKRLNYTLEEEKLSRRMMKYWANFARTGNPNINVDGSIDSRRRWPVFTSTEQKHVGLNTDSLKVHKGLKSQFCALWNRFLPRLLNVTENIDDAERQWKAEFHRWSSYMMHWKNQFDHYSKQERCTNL
Acetylcholinesterase (Electrophorus electricus), sequence (O42275 24-633 limits assumed): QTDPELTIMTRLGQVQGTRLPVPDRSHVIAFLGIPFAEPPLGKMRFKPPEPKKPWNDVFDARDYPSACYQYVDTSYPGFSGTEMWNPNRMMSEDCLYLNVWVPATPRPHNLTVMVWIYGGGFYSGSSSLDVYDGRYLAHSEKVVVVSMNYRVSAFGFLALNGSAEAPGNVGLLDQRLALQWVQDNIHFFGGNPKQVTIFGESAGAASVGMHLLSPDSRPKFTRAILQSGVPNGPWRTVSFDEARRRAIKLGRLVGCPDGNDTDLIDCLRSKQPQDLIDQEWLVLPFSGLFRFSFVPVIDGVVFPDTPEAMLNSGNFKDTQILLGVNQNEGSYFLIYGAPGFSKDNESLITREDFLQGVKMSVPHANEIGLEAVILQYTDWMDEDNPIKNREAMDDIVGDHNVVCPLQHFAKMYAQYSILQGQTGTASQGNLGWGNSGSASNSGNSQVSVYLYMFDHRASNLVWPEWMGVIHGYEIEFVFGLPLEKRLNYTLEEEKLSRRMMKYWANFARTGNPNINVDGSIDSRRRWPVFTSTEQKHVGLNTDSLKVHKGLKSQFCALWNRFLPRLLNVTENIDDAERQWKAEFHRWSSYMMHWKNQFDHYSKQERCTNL

As for `COc1cc(NC(=O)/C=C/c2ccc(NOC(C)=O)cc2)cc(OC)c1OC`, the IC50 – broadly, the point on the concentration scale where inhibition reaches its midpoint – against Acetylcholinesterase amounted to 12.5 µM; on Cholinesterase, 3.85 µM.

For the compound `COc1cc(NC(=O)/C=C/c2ccc(O)c(O)c2)cc(OC)c1OC`, the results for the inhibition (in assay [1]; against Cholinesterase) were 36.4% and 34.6%, respectively.

Consider `COc1cccc(/C=C/C(=O)Nc2cc(OC)c(OC)c(OC)c2)c1O`, for which the IC50 against Acetylcholinesterase worked out at 6.22 µM; on Cholinesterase, 5.19 µM.

Compound `COc1cccc(/C=C/C(=O)Nc2cc(OC)c(OC)c(OC)c2)c1` came in with an IC50 against Acetylcholinesterase of 12.9 µM. Also, at Cholinesterase, the inhibition (as a rule, the percentage by which the read-out fell short of the control) is 41.8%.

Turning to `COc1ccc(/C=C/C(=O)Nc2cc(OC)c(OC)c(OC)c2)cc1OCc1ccccc1`, in the assay on NCI-H157 [2], the Activity came to 61%. It took 6.02 µM to reach half-maximal inhibition against Acetylcholinesterase (IC50). The same compound came in with an inhibition at Cholinesterase of 31.1%.

Consider `CN(C)C(=O)Oc1cccc([N+](C)(C)C)c1` [NEOSTIGMINE], for which the IC50 came to 22 µM at Acetylcholinesterase and 49.1 µM at Cholinesterase.

The compound `COc1cc(NC(=O)/C=C/c2cccc([N+](=O)[O-])c2)cc(OC)c1OC` came in with an IC50 at Acetylcholinesterase of 3.24 µM. At Cholinesterase, this compound displayed an inhibition of 26.2%.

Turning to `COc1cc(NC(=O)/C=C/c2ccc(OC(C)=O)cc2)cc(OC)c1OC`, the inhibition in assay [1] was 36.5%; against Cholinesterase, 37.4%.

Consider `COc1cc(/C=C/C(=O)Nc2cc(OC)c(OC)c(OC)c2)ccc1OC(C)=O`, for which, at Acetylcholinesterase, the IC50 is 4.98 µM. For the same compound, the inhibition at Cholinesterase was determined as 31.1%.

As for `COc1cc(NC(=O)/C=C/c2cccc(O)c2O)cc(OC)c1OC`, the inhibition in assay [1] worked out at 31.2%; against Cholinesterase it was 41.2%.

At Acetylcholinesterase, `COc1cc(NC(=O)/C=C/c2ccc(Cl)cc2)cc(OC)c1OC` returned an IC50 of 31.2 µM. For the same compound, the inhibition against Cholinesterase worked out at 25.7%.

For `COc1ccc(/C=C/C(=O)Nc2cc(OC)c(OC)c(OC)c2)cc1[N+](=O)[O-]`, in the assay on NCI-H157 [2], the Activity was found to be 66%. At Acetylcholinesterase, this compound came in with an IC50 of 6.69 µM. For the same compound, the inhibition against Cholinesterase came out at 28.1%.

In the case of `CC[C@]1(O)C[C@H]2CN(CCc3c([nH]c4ccccc34)[C@@](C(=O)OC)(c3cc4c(cc3OC)N(C=O)[C@H]3[C@@](O)(C(=O)OC)[C@H](OC(C)=O)[C@]5(CC)C=CCN6CC[C@]43[C@@H]65)C2)C1` [VINCRISTINE], the Activity in the assay on NCI-H157 [3] worked out at 46%.

`COc1cc(NC(=O)/C=C/c2cccc(OCc3ccccc3)c2)cc(OC)c1OC`: the figures for the IC50 at Acetylcholinesterase and on Cholinesterase were 6.52 µM and 3.93 µM, respectively.

`COc1cc(/C=C/C(=O)Nc2cc(OC)c(OC)c(OC)c2)ccc1OCc1ccccc1` displayed an IC50 on Acetylcholinesterase of 12.6 µM. The inhibition against Cholinesterase was determined as 32.8%.

`COc1cc(NC(=O)/C=C/c2c(O)cccc2[N+](=O)[O-])cc(OC)c1OC`: the IC50 against Acetylcholinesterase came to 12.8 µM. For the same compound, the inhibition at Cholinesterase was 35.4%.

`COc1cc(NC(=O)/C=C/c2cccc(OC(C)=O)c2)cc(OC)c1OC` yielded an inhibition in assay [1] of 29.2%. The compound also yielded an IC50 against Cholinesterase of 1.25 µM.

In the case of `COc1cc(NC(=O)/C=C/c2ccccc2OCc2ccccc2)cc(OC)c1OC`, the IC50 at Acetylcholinesterase is 0.29 µM. The inhibition on Cholinesterase came out at 32.1%.

As for `COc1cc(NC(=O)/C=C/c2ccc(O)cc2O)cc(OC)c1OC`, the inhibition in assay [1] was 36.6%; on Cholinesterase, 18.2%.

As to `C=CCOc1ccc(/C=C/C(=O)Nc2cc(OC)c(OC)c(OC)c2)cc1`, the figures for the inhibition (in assay [1]; on Cholinesterase) were 33.6% and 32.6%, respectively.

In assay [1], `COc1cc(NC(=O)/C=C/c2c(Cl)cccc2[N+](=O)[O-])cc(OC)c1OC` showed an inhibition of 34.2%.

With `COc1ccc(/C=C/C(=O)Nc2cc(OC)c(OC)c(OC)c2)cc1O`, the half-inhibitory concentration (IC50) turned out to be 4.22 µM at Acetylcholinesterase and 7.65 µM on Cholinesterase.

On to `COc1cc(NC(=O)/C=C/c2ccc(OCc3ccccc3)cc2)cc(OC)c1OC`, for which it took 3.72 µM to reach half-maximal inhibition at Acetylcholinesterase (IC50). For the same compound, on Cholinesterase, the inhibition turned out to be 33.5%.

At Acetylcholinesterase, `C=CCOc1ccccc1/C=C/C(=O)Nc1cc(OC)c(OC)c(OC)c1` registered an IC50 of 1.41 µM. Further, at Cholinesterase, the inhibition is 24.8%.

`COc1cc(NC(=O)/C=C/c2c(F)cccc2Cl)cc(OC)c1OC` yielded an Activity in the assay with NCI-H157 [2] of 66%. Moreover, the inhibition in assay [1] is 34.1%. In addition, the IC50 against Cholinesterase worked out at 1.32 µM.

In turn, `COc1cc(NC(=O)/C=C/c2ccc(OCc3ccccc3)cc2O)cc(OC)c1OC` showed an IC50 at Acetylcholinesterase of 1.59 µM. Further, the inhibition against Cholinesterase was found to be 27.2%.

`COc1cc(NC(=O)/C=C/c2cc(O)ccc2O)cc(OC)c1OC` returned an Activity with NCI-H157 [2] of 60%. Also, the inhibition amounted to 30.3% in assay [1] and 36.2% against Cholinesterase.
